≈ marks a conversion by molar mass, not a printed value.
How the values were obtained:
Candida albicans [1] = assay: Antifungal activity against fluconazole resistant Candida albicans A171 by CLSI protocol based broth microdilution method; assay type: functional
How it was run: (§1)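 Broth microdilution per CLSI M27-A3 against clinical C. albicans isolates. Strains sub-cultured at least twice on Tryptone Soya Agar, 37 °C, 48 h. Compounds dissolved in DMSO at 2000 μg mL–1 stock. Fluconazole positive control, plus culture, media and vehicle controls. Run in duplicate; MIC in μg mL–1.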

Candida albicans [2] = assay: Inhibition of ergosterol biosynthesis in fluconazole susceptible Candida albicans ATCC 90028 at 0.5 to 1 times MIC relative to control; assay type: functional
How it was run: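 ATCC90028 grown in 50 ml TSB with MIC and ½ MIC of compound; untreated and 8 μg mL–1 fluconazole controls. Sterols extracted by alcoholic KOH method and spectrophotometrically scanned; ergosterol % calculated from A281.5 and A230 (E values 290 and 518) with dilution factor, per pellet weight.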

Candida albicans [3] = assay: Inhibition of ABC efflux pumps in fluconazole resistant Candida albicans 167-1 assessed as reduction in energy-dependent rhodamine 6G efflux in presence of 0.1 M glucose after 25 mins […] relative to control
Candida albicans [4] = assay: Antifungal activity against fluconazole susceptible Candida albicans 004B1 in presence of fluconazole by CLSI protocol based broth microdilution method; assay type: functional
Candida albicans [5] = assay: Antifungal activity against fluconazole susceptible Candida albicans 003gr by CLSI protocol based broth microdilution method; assay type: functional
How it was run: (§2)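 Clinical isolates and control strain subcultured at least twice on TSA, 37 °C, 48 h. MICs by CLSI M27-A3 broth microdilution; compounds dissolved in DMSO to 2000 μg mL–1 stock. Fluconazole positive control, culture, media and DMSO vehicle controls in each run. Duplicate experiments; MIC in μg mL–1.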

Candida albicans [6] = assay: Inhibition of ergosterol biosynthesis in fluconazole resistant Candida albicans A171 at 0.5 to 1 times MIC relative to control; assay type: functional
How it was run: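 Total sterols quantified by alcoholic KOH extraction in cells grown in 50 ml TSB with compounds at MIC and ½ MIC; untreated and 8 μg mL–1 fluconazole controls. Spectral scan; ergosterol content from A281.5 and A230 absorbances, dilution factor and pellet weight, correcting for 24(28) DHE.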

Candida albicans [7] = assay: Antifungal activity against fluconazole susceptible Candida albicans 0079gr in presence of fluconazole by CLSI protocol based broth microdilution method; assay type: functional
Candida albicans [8] = assay: Antifungal activity against fluconazole resistant Candida albicans A171 in presence of fluconazole by CLSI protocol based broth microdilution method; assay type: functional
How it was run: (§3)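 Checkerboard-style combination with fluconazole at a 1 : 1 ratio, over concentrations 2–4 fold below each agent's MIC alone, by CLSI broth microdilution. Fractional inhibitory concentration index calculated and interpreted as synergy (<0.5), additive (0.5–1), indifferent or antagonistic.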

Candida albicans [9] = assay: Antifungal activity against fluconazole susceptible Candida albicans 0072gr in presence of fluconazole by CLSI protocol based broth microdilution method; assay type: functional
Candida albicans [10] = assay: Inhibition of ABC efflux pumps in fluconazole resistant Candida albicans A171 assessed as reduction in energy-dependent rhodamine 6G efflux in presence of 0.1 M glucose after 25 mins by fluorescence assay relative to control
How it was run: (§4)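 Cells grown in TSB at 37 °C for 8 h, washed, resuspended in glucose-free PBS at 1 × 10^8 cells. De-energized 45 min with 5 mM deoxyglucose plus 5 mM dinitrophenol. […] Washed, sampled 5–25 min, then 0.1 M glucose added. Absorbance 527 nm, R6G from standard curve.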

Candida albicans [11] = assay: Inhibition of ABC efflux pumps in fluconazole susceptible Candida albicans 0079gr assessed as reduction in energy-dependent rhodamine 6G efflux in presence of 0.1 M glucose after 25 mins by fluorescence assay relative to control; how it was run: as §4
Candida albicans [12] = assay: Antifungal activity against fluconazole susceptible Candida albicans 0072gr by CLSI protocol based broth microdilution method; assay type: functional; how it was run: as §2
Candida albicans [13] = assay: Inhibition of ABC efflux pumps in fluconazole susceptible Candida albicans 004B1 assessed as reduction in energy-dependent rhodamine 6G efflux in presence of 0.1 M glucose after 25 mins by fluorescence assay relative to control; how it was run: as §4
Candida albicans [14] = assay: Antifungal activity against Candida albicans ATCC 90028 in presence of fluconazole by CLSI protocol based broth microdilution method; assay type: functional
Candida albicans [15] = assay: Antifungal activity against fluconazole susceptible Candida albicans 0079gr by CLSI protocol based broth microdilution method; assay type: functional; how it was run: as §2
Candida albicans [16] = assay: Antifungal activity against fluconazole resistant Candida albicans 167-2 by CLSI protocol based broth microdilution method; assay type: functional; how it was run: as §1
Candida albicans [17] = assay: Antifungal activity against fluconazole susceptible Candida albicans 004gr in presence of fluconazole by CLSI protocol based broth microdilution method; assay type: functional
Candida albicans [18] = assay: Inhibition of ABC efflux pumps in fluconazole susceptible Candida albicans 003gr assessed as reduction in energy-dependent rhodamine 6G efflux in presence of 0.1 M glucose after 25 mins […] relative to control
Candida albicans [19] = assay: Antifungal activity against fluconazole resistant Candida albicans 167-2 in presence of fluconazole by CLSI protocol based broth microdilution method; assay type: functional; how it was run: as §3
Candida albicans [20] = assay: Antifungal activity against fluconazole susceptible Candida albicans 004B1 by CLSI protocol based broth microdilution method; assay type: functional; how it was run: as §2
Candida albicans [21] = assay: Down regulation of ERG11 gene expression in fluconazole resistant Candida albicans A171 at MIC after 2 hrs by qRT PCR analysis relative to control; assay type: functional
How it was run: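 Cells exposed 2 h to test agents at MIC. Total RNA isolated, cDNA synthesized, qPCR for ERG11 with ACT1 as endogenous control. Triplicate independent experiments, reported as mean ± standard deviation.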

Candida albicans [22] = assay: Antifungal activity against fluconazole susceptible Candida albicans 002B1 by CLSI protocol based broth microdilution method; assay type: functional; how it was run: as §2
Candida albicans [23] = assay: Inhibition of ABC efflux pumps in fluconazole susceptible Candida albicans 0072gr assessed as reduction in energy-dependent rhodamine 6G efflux in presence of 0.1 M glucose after 25 mins […] relative to control
Candida albicans [24] = assay: Antifungal activity against Candida albicans ATCC 90028 by CLSI protocol based broth microdilution method; assay type: functional; how it was run: as §2
Candida albicans [25] = assay: Antifungal activity against fluconazole susceptible Candida albicans 002B1 in presence of fluconazole by CLSI protocol based broth microdilution method; assay type: functional
Candida albicans [26] = assay: Antifungal activity against fluconazole resistant Candida albicans 167-1 by CLSI protocol based broth microdilution method; assay type: functional; how it was run: as §1
Candida albicans [27] = assay: Inhibition of ABC efflux pumps in fluconazole susceptible Candida albicans 002B1 assessed as reduction in energy-dependent rhodamine 6G efflux in presence of 0.1 M glucose after 25 mins […] relative to control
Candida albicans [28] = assay: Antifungal activity against fluconazole susceptible Candida albicans 004gr by CLSI protocol based broth microdilution method; assay type: functional; how it was run: as §2
Candida albicans [29] = assay: Antifungal activity against fluconazole susceptible Candida albicans 003gr in presence of fluconazole by CLSI protocol based broth microdilution method; assay type: functional
Candida albicans [30] = assay: Down regulation of ERG11 gene expression in fluconazole susceptible Candida albicans ATCC 90028 at MIC after 2 hrs by qRT PCR analysis relative to control; assay type: functional
How it was run: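 Cells exposed to compound at MIC for 2 h; total RNA isolated, cDNA synthesised, ERG11 measured by real-time qPCR with ACT1 as endogenous control. Triplicate independent experiments; mean ± standard deviation.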

Candida albicans [31] = assay: Inhibition of ABC efflux pumps in fluconazole susceptible Candida albicans 004gr assessed as reduction in energy-dependent rhodamine 6G efflux in presence of 0.1 M glucose after 25 mins by fluorescence assay relative to control; how it was run: as §4
Candida albicans [32] = assay: Inhibition of ABC efflux pumps in fluconazole resistant Candida albicans 167-2 assessed as reduction in energy-dependent rhodamine 6G efflux in presence of 0.1 M glucose after 25 mins […] relative to control
Candida albicans [33] = assay: Antifungal activity against fluconazole resistant Candida albicans 167-1 in presence of fluconazole by CLSI protocol based broth microdilution method; assay type: functional; how it was run: as §3

SMILES	MIC (Candida albicans [1])	inhibition (INH) (Candida albicans [2])	inhibition (Candida albicans [3])	fractional inhibitory concentration index (FICI) (Candida albicans [4])	MIC (Candida albicans [5])	inhibition (INH) (Candida albicans [6])	fractional inhibitory concentration index (FICI) (Candida albicans [7])	fractional inhibitory concentration index (FICI) (Candida albicans [8])	fractional inhibitory concentration index (FICI) (Candida albicans [9])	inhibition (Candida albicans [10])	inhibition (Candida albicans [11])	MIC (Candida albicans [12])	inhibition (Candida albicans [13])	fractional inhibitory concentration index (FICI) (Candida albicans [14])	MIC (Candida albicans [15])	MIC (Candida albicans [16])	fractional inhibitory concentration index (FICI) (Candida albicans [17])	inhibition (Candida albicans [18])	fractional inhibitory concentration index (FICI) (Candida albicans [19])	MIC (Candida albicans [20])	other results
S=C1NC(c2ccccc2)=CC(c2ccc(C3C=C(c4ccccc4)NC(=S)N3)cc2)N1 (stereo unspecified)	2 µg/mL (≈ 4.4 µM)	66 - 99%	28%	0.13 - 0.31	0.125 to 1 µg/mL (≈ 0.275 to 2.2 µM)	49 - 94%	0.127	0.25 - 0.251	0.13 - 0.31	28%	28%	0.125 to 1 µg/mL (≈ 0.275 to 2.2 µM)	28%	0.13 - 0.31	0.125 to 1 µg/mL (≈ 0.275 to 2.2 µM)	2 µg/mL (≈ 4.4 µM)	0.13 - 0.31	28%	0.25 - 0.251	0.125 to 1 µg/mL (≈ 0.275 to 2.2 µM)	fold change (FC) (Candida albicans [21]): 1.25 - 10; MIC (Candida albicans [22]): 0.125 to 1 µg/mL (≈ 0.275 to 2.2 µM); inhibition (Candida albicans [23]): 28%; MIC (Candida albicans [24]): 0.125 to 1 µg/mL (≈ 0.275 to 2.2 µM); fractional inhibitory concentration index (FICI) (Candida albicans [25]): 0.13 - 0.31; MIC (Candida albicans [26]): 2 µg/mL (≈ 4.4 µM); inhibition (Candida albicans [27]): 28%; MIC (Candida albicans [28]): 0.125 to 1 µg/mL (≈ 0.275 to 2.2 µM); fractional inhibitory concentration index (FICI) (Candida albicans [29]): 0.13 - 0.31; fold change (FC) (Candida albicans [30]): 1.5 - 13; inhibition (Candida albicans [31]): 28%; inhibition (Candida albicans [32]): 28%; fractional inhibitory concentration index (FICI) (Candida albicans [33]): 0.25 - 0.251
c1ccc(C2=NOC(c3ccc(C4CC(c5ccccc5)=NO4)cc3)C2)cc1 (stereo unspecified)	8 to 16 µg/mL (≈ 21.7 to 43.4 µM)	66 - 99%	< 20%	0.37 - 0.75	2 to 8 µg/mL (≈ 5.43 to 21.7 µM)	49 - 94%	0.37 - 0.75	0.532 - 1.02	0.37 - 0.75	< 20%	< 20%	2 to 8 µg/mL (≈ 5.43 to 21.7 µM)	< 20%	0.37 - 0.75	2 to 8 µg/mL (≈ 5.43 to 21.7 µM)	8 to 16 µg/mL (≈ 21.7 to 43.4 µM)	0.37 - 0.75	< 20%	0.532 - 1.02	2 to 8 µg/mL (≈ 5.43 to 21.7 µM)	fold change (FC) (Candida albicans [21]): 1.25 - 10; MIC (Candida albicans [22]): 2 to 8 µg/mL (≈ 5.43 to 21.7 µM); inhibition (Candida albicans [23]): < 20%; MIC (Candida albicans [24]): 2 to 8 µg/mL (≈ 5.43 to 21.7 µM); fractional inhibitory concentration index (FICI) (Candida albicans [25]): 0.37 - 0.75; MIC (Candida albicans [26]): 8 to 16 µg/mL (≈ 21.7 to 43.4 µM); inhibition (Candida albicans [27]): < 20%; MIC (Candida albicans [28]): 2 to 8 µg/mL (≈ 5.43 to 21.7 µM); fractional inhibitory concentration index (FICI) (Candida albicans [29]): 0.37 - 0.75; fold change (FC) (Candida albicans [30]): 1.5 - 13; inhibition (Candida albicans [31]): < 20%; inhibition (Candida albicans [32]): < 20%; fractional inhibitory concentration index (FICI) (Candida albicans [33]): 0.532 - 1.02

From ChEMBL document CHEMBL4257459, “Synergistic antifungal effect of cyclized chalcone derivatives and fluconazole against Candida albicans” (2017)
